# Experimental data published in ChEMBL document CHEMBL1121505, “Retinoic acid analogues. Synthesis and potential as cancer chemopreventive agents” (J Med Chem, 1980).
# Experiments:
# Format in all cases: functional
# [1] = Inhibition of skin tumor promoter -induced mouse epidermal ornithine decarboxylase (ODC) activity on TPA-induced mouse epidermis at a dose of 1.7(nmol)
# How it was run: (§1)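 Female CD-1 mice, 7–9 weeks, shaved dorsal skin 1–2 days before, no hair regrowth. Retinoid applied topically in 0.2 mL acetone 1 h before single topical TPA (10.5 μg, 17 nmol, in 0.2 mL acetone). Killed 5 h after TPA. Five mice per group, skins pooled. Epidermal 30000g supernatant in 50 mM sodium phosphate, 0.1 mM pyridoxal phosphate, 0.1 mM EDTA.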
# [2] = Inhibition of skin tumor promoter -induced mouse epidermal ornithine decarboxylase (ODC) activity on TPA-induced mouse epidermis at a dose of 17(nmol); how it was run: as §1
# [3] = Inhibition of skin tumor promoter -induced mouse epidermal ornithine decarboxylase (ODC) activity on TPA-induced mouse epidermis at a dose of 170(nmol); how it was run: as §1
inhibition [1],inhibition [2],inhibition [3],SMILES
46%,63%,95%,CCOC(=O)/C=C(C)/C=C/C=C(C)/C=C/C1=CC2CCC1C2 (stereo unspecified)
91%,–,–,CC1=C(/C=C/C(C)=C/C=C/C(C)=C/C(=O)O)C(C)(C)CCC1
70%,92%,97%,COCCOCCOC(=O)/C=C(C)/C=C/C=C(C)/C=C/C1=C(C)CCCC1(C)C
3%,46%,92%,CC(=O)Oc1cccc(/C=C/C=C(C)/C=C/C2=C(C)CCCC2(C)C)c1
3%,13%,2%,CC1=C(/C=C/C(C)=C/C=C/C(C)=C/c2nn[nH]n2)C(C)(C)CCC1
66%,86%,87%,CCC1=C(/C=C/C(C)=C/C=C/C(C)=C/C(=O)O)C(C)(C)CCC1
